# Measured values pooled from the literature.
# Organism: Pichia kudriavzevii
SMILES,read-out,method,strain,time,measurement,result
CN1CCNCC1,microbial growth,broth dilution,ATCC6258,48 h,MIC,> 31.3 µg/mL
CCCCCCCOc1c(OC)cc(NC(C)CCCN)c2nc(C(C)(C)C)ccc12 (stereo not shown),microbial killing,,ATCC6258,,MFC,5 µg/mL
C#CCCCCCCCCCCCC(O)CC(O)CO (stereo not shown),microbial growth,broth dilution,ATCC6258,,IC50,> 200 µg/mL
Nc1[nH]c(=O)ncc1F,microbial growth,,,,MIC90,8 µg/mL
CCCCCCCCCN1CCN(CC(O)(Cn2cncn2)c2ccc(F)cc2F)CC1 (stereo not shown),microbial growth,broth dilution,ATCC6258,48 h,MIC,0.975 µg/mL
C[C@@H]1[C@H](O)[C@@H](C)/C=C/C=C/C=C/C=C/C=C/C=C/C=C/[C@H](O[C@@H]2O[C@H](C)[C@@H](O)[C@H](N)[C@@H]2O)C[C@@H]2O[C@](O)(C[C@@H](O)C[C@@H](O)[C@H](O)CC[C@@H](O)C[C@@H](O)CC(=O)O[C@H]1C)C[C@H](O)[C@H]2C(=O)O,microbial growth,,,,MIC90,0.125 µg/mL
CCCCCCCCCCN1CCN(CC(O)(Cn2cncn2)c2ccc(F)cc2F)CC1 (stereo not shown),microbial growth,broth dilution,ATCC6258,48 h,MIC,1.95 µg/mL
CCCCCCOc1c(OC)cc(NC(C)CCCN)c2nc(C(C)(C)C)cc(C)c12 (stereo not shown),microbial growth,,ATCC6258,,IC50,3.73 µg/mL
CCCCCCCCCCCCCCN1CCOCC1,microbial growth,broth dilution,ATCC6258,48 h,MIC,> 31.3 µg/mL
CCCCCCCOc1c(OC)cc(NC(C)CCCN)c2nc(C(C)(C)C)cc(C)c12 (stereo not shown),microbial growth,,ATCC6258,,IC50,2.89 µg/mL
C[C@@H]1[C@H](O)[C@@H](C)/C=C/C=C/C=C/C=C/C=C/C=C/C=C/[C@H](O[C@@H]2O[C@H](C)[C@@H](O)[C@H](N)[C@@H]2O)C[C@@H]2O[C@](O)(C[C@@H](O)C[C@@H](O)[C@H](O)CC[C@@H](O)C[C@@H](O)CC(=O)O[C@H]1C)C[C@H](O)[C@H]2C(=O)O,microbial killing,,ATCC6258,,MFC,1.35 µM
C[C@@H]1[C@H](O)[C@@H](C)/C=C/C=C/C=C/C=C/C=C/C=C/C=C/[C@H](O[C@@H]2O[C@H](C)[C@@H](O)[C@H](N)[C@@H]2O)C[C@@H]2O[C@](O)(C[C@@H](O)C[C@@H](O)[C@H](O)CC[C@@H](O)C[C@@H](O)CC(=O)O[C@H]1C)C[C@H](O)[C@H]2C(=O)O,microbial growth,broth dilution,ATCC6258,,IC50,0.65 µg/mL
C[C@@H](c1ncncc1F)[C@](O)(Cn1cncn1)c1ccc(F)cc1F,microbial growth,,,,MIC90,0.25 µg/mL
CCCCCCCCCCCCCC(O)CC(O)CO (stereo not shown),microbial growth,broth dilution,ATCC6258,,IC50,196 µg/mL
CCCCCOc1c(OC)cc(NC(C)CCCNC(=O)C(N)CC(C)C)c2nc(C(C)(C)C)ccc12 (stereo not shown),microbial growth,,ATCC6258,,IC50,8.73 µg/mL
CCCCCCCCCCCN1CCN(CC(O)(Cn2cncn2)c2ccc(F)cc2F)CC1 (stereo not shown),microbial growth,broth dilution,ATCC6258,48 h,MIC,1.95 µg/mL
CCCCCOc1c(OC)cc(NC(C)CCCNC(=O)C(N)Cc2cc3ccccc3[nH]2)c2nc(C(C)(C)C)ccc12 (stereo not shown),microbial growth,,ATCC6258,,IC50,4.28 µg/mL
CCCCCCCCCCCCCN1CCN(CC(O)(Cn2cncn2)c2ccc(F)cc2F)CC1 (stereo not shown),microbial growth,broth dilution,ATCC6258,48 h,MIC,0.975 µg/mL
CCCCCCCOc1c(OC)cc(NC(C)CCCNC(=O)C(N)C(C)CC)c2nc(C(C)(C)C)ccc12 (stereo not shown),microbial growth,,ATCC6258,,IC50,4.38 µg/mL
CC[C@H](C)C[C@H](C)CCCCCCCCC(=O)N[C@H]1C[C@@H](O)[C@@H](NCCN)NC(=O)[C@@H]2[C@@H](O)CCN2C(=O)[C@H]([C@H](O)CCN)NC(=O)[C@H]([C@H](O)[C@@H](O)c2ccc(O)cc2)NC(=O)[C@@H]2C[C@@H](O)CN2C(=O)[C@H]([C@@H](C)O)NC1=O,microbial growth,broth dilution,ATCC6258,48 h,MIC,0.48 µg/mL
COc1cc(NC(C)CCCN)c2nc(C(C)(C)C)ccc2c1Oc1ccc(Cl)c(Cl)c1 (stereo not shown),microbial growth,,ATCC6258,,IC50,8.65 µg/mL
C[C@@H]1[C@H](O)[C@@H](C)/C=C/C=C/C=C/C=C/C=C/C=C/C=C/[C@H](O[C@@H]2O[C@H](C)[C@@H](O)[C@H](N)[C@@H]2O)C[C@@H]2O[C@](O)(C[C@@H](O)C[C@@H](O)[C@H](O)CC[C@@H](O)C[C@@H](O)CC(=O)O[C@H]1C)C[C@H](O)[C@H]2C(=O)O,microbial growth,,ATCC6258,,IC50,0.95 µg/mL
